Shown are actives, neighbours in structure and some others; about 2.3% of the full set was active somewhere.
TAAR1 agonist: human TAAR1 agonists, primary screen, Fluo-8 calcium fluorescence, CHO RD-HGA16 cells; Trace amine-associated receptor 1 (Homo sapiens), Q96RJ0; vehicle wells 0%, saturating PEA agonist 100%; activation, % at 3 µM; 360,000 tested, 0.99% active; AID 624467, 2012;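 active = activation above the mean activation of all test compounds in the run plus 3 SD, cut at about 38% in these data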
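Assay system: CHO-derived RD-HGA16 cells with stable Gα16 and human TAAR1; timing: 17-24 h seeding, 75 min 37 °C dye, 30 min RT; read-out: % activation from peak over basal fluorescence ratio, DMSO-to-PEA scaled; measured by: kinetic Fluo-8 calcium fluorescence; benchmarks: low control DMSO, high control PEA (EC100); doses: 3 µM single concentration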
V1aR counter: agonists of human V1a receptor, primary screen, counter-screen for OXTR agonist project, fluorescence, CHO-V1R cells; Vasopressin V1a receptor (Homo sapiens), P37288; Fluo-8 calcium fluorescence, agonist mode; 0% DMSO, 100% 3 nM vasopressin; activation, % at 3 µM; 320,000 tested, 0.25% active; AID 2797, 2010;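 active = activation above the mean activation of all tested compounds plus 3 SD, per screening run, cut at about 20% in these data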;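 also: signal is peak over basal fluorescence ratio across a 100 second FLIPR read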
Target sequence (P37288 whole entry, looked up): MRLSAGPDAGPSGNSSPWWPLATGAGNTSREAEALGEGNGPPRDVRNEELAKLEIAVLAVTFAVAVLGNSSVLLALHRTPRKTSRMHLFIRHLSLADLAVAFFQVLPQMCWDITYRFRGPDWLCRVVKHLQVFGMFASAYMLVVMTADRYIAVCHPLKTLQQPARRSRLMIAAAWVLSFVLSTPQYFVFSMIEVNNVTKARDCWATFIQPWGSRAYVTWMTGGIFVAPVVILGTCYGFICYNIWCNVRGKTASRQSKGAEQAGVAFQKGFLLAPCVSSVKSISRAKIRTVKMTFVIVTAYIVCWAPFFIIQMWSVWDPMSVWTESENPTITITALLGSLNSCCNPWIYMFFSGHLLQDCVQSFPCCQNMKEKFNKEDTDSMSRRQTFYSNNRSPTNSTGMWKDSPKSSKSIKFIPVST
TAAR1 antag: human TAAR1 antagonists, primary screen, Fluo-8 calcium fluorescence, CHO RD-HGA16 cells. 360,000 tested, 1.5% active. antagonist. Trace amine-associated receptor 1 (Homo sapiens), Q96RJ0. inhibition, % at 3 µM;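 active = inhibition above a per-plate cutoff, the mean inhibition of test compounds on that plate plus 3 SD, cut at about 49% in these data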
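Material: CHO RD-HGA16 cells bearing hTAAR1; compound dosing: one-point dosing, 3 µM nominal final; schedule: dye loading 75 min at 37 °C, then 30 min room temperature; measured by: calcium fluorescence with Fluo-8; control set: vehicle and agonist controls; replication: n of 1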
OXTR ag: human OXTR agonists, primary screen, fluorescence, CHO-OTR cells, Fluo-8 calcium; Fluo-8 calcium fluorescence; normalized: DMSO 0%, oxytocin 100%; activation, % at 3 µM; 320,000 tested, 0.32% active; AID 2435, 2010;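 active = activation above the mean of all tested compounds plus 3 SD, cutoff set per screening run, cut at about 20% in these data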;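 also: peak over basal fluorescence ratio from a 100 s FLIPR kinetic read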
OXTR potentiator: human OXTR potentiators, primary screen, fluorescence, CHO-OTR cells, Fluo-8 calcium; Oxytocin receptor (Homo sapiens), P30559; Fluo-8 calcium fluorescence, potentiator mode; 0% = oxytocin EC15, 100% = EC100; activation, % at 3 µM; 320,000 tested, 0.061% active; AID 2445, 2010;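 active = activation above that plate's cutoff, the mean activation of tested compounds plus 3 SD, cut at about 6.6% in these data, passing the limit was not always enough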
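Material: human OTR in CHO cells. Compound: 3.0 µM, one dose. Timing: compound 6 min at room temperature before oxytocin, 100 s read. Evaluation: % activation of max/min ratio relative to oxytocin controls. Replication: single well per compound, singlicate. Signal: Fluo-8 calcium dye fluorescence.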
A number is an active result; i = inactive; nt = no result given.

SMILES | TAAR1 agonist | V1aR counter | TAAR1 antag | OXTR ag | OXTR potentiator
CCOC(=O)c1ccc(NC(=S)NCc2ccccc2)cc1 | i | i | i | i | i
C#CCNC(=O)C1=C[C@@H](c2csc3ccccc23)C[C@@H](OCc2ccc(CO)cc2)O1 | i | i | 54 | i | i
Cc1cccc(C(=O)OCc2cnc(Cl)s2)c1 | i | i | i | i | i
CCC(c1nnnn1Cc1ccco1)N1CCN(C(=O)c2ccco2)CC1 (centres undefined) | i | i | i | i | i
Cc1cc(Cl)ccc1OC(C)C(=O)NCCCCc1ccccc1 (centres undefined) | i | i | i | i | i
CCCC(=O)NC1=C(Cl)C(=O)c2ccccc2C1=O | 54 | nt | 52 | nt | nt
COc1ccc2nc(-c3ccccc3)cc(C(=O)OCC(=O)N3CC(C)OC(C)C3)c2c1 (centres undefined) | i | i | i | i | i
Cc1cc(/C=C2\NC(=S)N(C)C2=O)ccc1N1CCCC1 | 142 | 79 | 83 | 69 | i
CCC1(c2ccc(F)cc2)NC(=O)N(CC(=O)N2CCc3ccccc32)C1=O (centres undefined) | 68 | 27 | i | 29 | i
COCCCN(Cc1ccccn1)S(=O)(=O)Cc1ccccc1 | i | i | i | i | i
Cn1c(C(=O)Nc2ccc3c(c2)OCO3)cc2sccc21 | i | i | i | i | i
COc1cccc(Cn2cccc(NC(=O)Nc3ccc(C#N)cc3)c2=O)c1 | i | i | 53.4 | i | i
O=C(Nc1ccncc1)c1ccc2c(c1)S(=O)(=O)c1ccccc1C2=O | 37.9 | i | 52.3 | i | i
O=C1/C(=C\c2ccc(Cl)c(Cl)c2)CN(C(=O)CCN2CCOCC2)C/C1=C/c1ccc(Cl)c(Cl)c1 | i | nt | 56.8 | nt | nt
O=C(N/N=C/c1coc2ccccc2c1=O)c1ccc(Cl)cc1 | i | i | i | i | i
COC(=O)Cc1c(C)c2c(O)cc(C)cc2oc1=O | i | i | i | i | i
Cc1cccc(C(=O)c2c(N)sc3c2CCC(C)C3)c1 (centres undefined) | i | i | i | i | i
CC(C)c1cc(-c2cc(C(=O)Nc3ccccc3)on2)nc(NCC2CC2)n1 | nt | i | nt | i | i
Cc1csc(SCC(=O)NC2CCCC2)n1 | i | i | i | i | i
Oc1ccc(/C=N/Nc2ccnc3cc(Cl)ccc23)c(O)c1 | 44 | i | i | i | i
CN(Cc1ccccc1F)C(=O)CNC(=O)Cc1cccc2ccccc12 | i | i | i | i | i
N#Cc1ccccc1NC(=S)NC(=O)C1CCC1 | i | nt | i | nt | nt
CCc1ccc(N2C(=O)C3ON(c4ccccc4)C(c4ccco4)C3C2=O)cc1 (centres undefined) | i | i | i | i | i
COc1ccccc1N(C(=O)CCl)c1cn(C(C)=O)c2ccccc12 | i | i | i | i | i
COC(=O)[C@]1(C)CCC[C@@]2(C)C3CC[C@@]4(C)C[C@]3(CCC21)CC(=O)N4Cc1ccc(OC)cc1 (some centres undefined) | i | i | i | i | i
SMILES | TAAR1 agonist | V1aR counter | TAAR1 antag | OXTR ag | OXTR potentiator
CN(C)S(=O)(=O)c1cccc(NC(=O)c2ccc(COc3ccccc3)cc2)c1 | i | i | 77 | i | i
CCN(CC)c1ccc(/C=C(/C#N)C(=O)NCc2ccccc2)o1 | 54 | 26 | 54 | 29 | i
CN(C)/C=C/c1onc(-c2c(F)cccc2Cl)c1C#N | i | i | i | i | i
CCc1nc(SCCO)c2oc3ccccc3c2n1 | i | i | i | i | i
O=C(CCl)NC(Cc1ccccc1)C(=O)OCC(=O)c1ccc(-c2ccccc2)cc1 (centres undefined) | i | nt | 60 | nt | nt
COCc1ccc(CN2CCC(C(=O)Nc3cccc(-c4cccc(Cl)c4)c3)CC2)o1 | i | 28 | i | 23 | i
CCCCn1c(N)c(Br)c(=O)[nH]c1=O | i | i | i | i | i
C=CCNC(=S)N1C[C@H]2CON(C)[C@H]2C[C@H]1c1ccccc1Br | i | nt | i | nt | nt
COc1cccc(NC(=O)Nc2cccs2)c1 | i | i | i | i | i
C#CCN(C[C@H]1[C@H](OC(=O)NCc2ccco2)[C@H](OC(=O)NCc2ccco2)C[C@@H](C(=O)OC)[C@H]1C(=O)OC)S(=O)(=O)c1ccc(C)cc1 | i | nt | i | nt | nt
Cc1cc(NC(=O)CN2C(=O)NC(C)(c3ccccc3Cl)C2=O)no1 (centres undefined) | i | i | i | i | i
Cc1cc(=O)[nH]c(SCC(=O)/C=C2\N(C)c3ccccc3C2(C)C)n1 | i | i | i | 23.1 | i
CCS(=O)(=O)N1CCN=C1SC(C)c1ccccc1 (centres undefined) | i | i | i | i | i
CC(C)c1c(C(=O)N/N=C/c2ccco2)nnn1-c1nonc1N | 43 | i | i | i | i
O=[N+]([O-])c1cccc(C2NCC(c3ccccc3Cl)c3c2[nH]c2ccccc32)c1 (centres undefined) | i | 345.3 | i | 242.7 | i
CC(=O)Nc1cc(-c2ccccc2)cn2c(-c3cccc(C(C)=O)c3)cnc12 | i | nt | 49 | nt | nt
CCCCOc1ccc(C(=O)NNC(=S)NC(=O)CC)cc1 | nt | i | nt | i | i
O=C(CSCc1ccc(Cl)cc1)N/N=C/c1ccc(OCC(=O)Nc2ccccc2)cc1 | i | i | 57 | i | i
O=C(NCc1cccs1)c1cc(-c2ccc(O)cc2)on1 | 40.8 | i | i | i | i
COC(=O)C1=C(C)NC(C)=C(C(=O)OCCN(C)Cc2ccccc2)C1c1cccc([N+](=O)[O-])c1 (centres undefined) | i | i | 49 | i | i
Cc1ccc(-c2csc(NC(=O)c3cccc([N+](=O)[O-])c3C(=O)O)n2)cc1 | i | i | i | i | i
CC1(c2ccc(OC(F)F)cc2)NC(=O)N(CC(=O)Nc2ccc(S(N)(=O)=O)cc2)C1=O (centres undefined) | i | i | i | i | i
CCCN1C(=O)/C(=C/c2ccc(N3CCCC3)c(C)c2)NC1=S | 129 | 113 | 99 | 112 | i
Cc1ccccc1SCC(=O)OCC(=O)Nc1sccc1C(N)=O | i | i | 49.0 | i | i
CCOC(=O)C1=C(Cn2cnc3ccccc32)NC(=O)NC1c1cc(C)ccc1C (centres undefined) | 57.9 | i | 65.3 | i | i
CC(C)(C)c1ccc(OCc2ccc(C(=O)NCc3cccnc3)o2)cc1 | i | i | 52.8 | i | i
Cc1cccc(OCC(=O)OCC(=O)Nc2sccc2C(N)=O)c1 | i | i | 55.5 | i | i
